Screening results deposited in PubChem by several laboratories.
RAM inhibit: inhibitors of the yeast RAM network; S. cerevisiae dse1pr::URA3 reporter, 5-FOA growth OD615, 2 d; analog-sensitive cbk1-as2 kinase mutant strain; inhibition, % at 50 µM; 190,000 tested, 1.8% active;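 active means inhibition above a set limit, 3 SD over mean compound inhibition, cut at about 8.4% in these data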;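 further: inhibition rescues growth on 5-FOA so higher OD means more RAM inhibition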
Yeast life ext: yeast lifespan extension; S. cerevisiae growth with nicotinamide, OD615; deaD strain in restrictive glucose medium; inhibition of the nicotinamide effect, % at 10 µM; 130,000 tested, 0.68% active;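 active means inhibition above a set limit, placed 3 SD over the median of all compounds, cut at about 26% in these data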
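Material: Modified budding yeast, DeaD strain | Medium: Restrictive glucose medium | Probe or stimulus: 1.5 mM nicotinamide | Dosing: Single dose 10 µM compound, 0.25% DMSO | Times: 48 h at 30 °C | Technique: OD615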
KCC2 mod: KCC2 (human) Cl- transport modulation | Q9H2X9 | KCC2 cells, thallium flux FluoZin-2 fluorescence | B-score of Tl+ flux slope (higher = more flux/activation; lower = inhibition) at 10 µM | 190,000 tested, 2.2% active;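 active means thallium flux slope and its plate-corrected score both differing from the plate sample mean at a set confidence after two filtering rounds, in either direction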;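 further: slope of fluorescence scaled to starting intensity during 10 to 20 s after thallium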
Target sequence (Q9H2X9 whole entry, looked up): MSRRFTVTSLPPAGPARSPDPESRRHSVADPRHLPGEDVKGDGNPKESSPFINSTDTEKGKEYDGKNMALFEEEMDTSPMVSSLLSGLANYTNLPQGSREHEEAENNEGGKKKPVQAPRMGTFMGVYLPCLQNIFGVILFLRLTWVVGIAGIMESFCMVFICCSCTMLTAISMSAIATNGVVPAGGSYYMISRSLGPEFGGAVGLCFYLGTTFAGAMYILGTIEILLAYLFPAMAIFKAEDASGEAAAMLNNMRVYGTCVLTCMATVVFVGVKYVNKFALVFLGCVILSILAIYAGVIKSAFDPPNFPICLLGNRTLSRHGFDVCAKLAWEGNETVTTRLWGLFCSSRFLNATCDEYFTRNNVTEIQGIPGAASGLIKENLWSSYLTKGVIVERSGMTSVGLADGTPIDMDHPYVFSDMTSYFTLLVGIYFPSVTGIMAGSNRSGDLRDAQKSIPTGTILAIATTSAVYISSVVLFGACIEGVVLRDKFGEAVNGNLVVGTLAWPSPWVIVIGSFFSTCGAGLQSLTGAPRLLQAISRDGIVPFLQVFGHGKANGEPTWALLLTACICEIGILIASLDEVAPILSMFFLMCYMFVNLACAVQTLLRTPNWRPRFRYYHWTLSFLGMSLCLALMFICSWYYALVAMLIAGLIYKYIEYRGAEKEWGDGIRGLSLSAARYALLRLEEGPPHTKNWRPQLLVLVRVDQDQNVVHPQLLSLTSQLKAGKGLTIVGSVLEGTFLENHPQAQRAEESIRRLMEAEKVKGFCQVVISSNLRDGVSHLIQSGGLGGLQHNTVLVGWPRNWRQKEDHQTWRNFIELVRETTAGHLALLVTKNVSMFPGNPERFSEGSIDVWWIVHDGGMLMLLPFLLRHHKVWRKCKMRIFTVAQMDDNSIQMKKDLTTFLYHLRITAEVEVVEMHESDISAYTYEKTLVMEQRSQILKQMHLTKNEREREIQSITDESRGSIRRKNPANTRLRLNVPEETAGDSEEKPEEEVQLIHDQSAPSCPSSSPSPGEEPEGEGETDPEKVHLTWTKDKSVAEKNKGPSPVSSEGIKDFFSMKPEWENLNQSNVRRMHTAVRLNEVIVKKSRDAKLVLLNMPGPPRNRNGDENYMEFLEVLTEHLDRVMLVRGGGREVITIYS
WT yeast gro inh: growth inhibition of WT yeast, mitochondrial fusion screen. mitochondrial fusion phenotypic screen, WT strain. inhibition, % at 10 µM. 190,000 tested, 2.1% active; in the data active means inhibition above about 58%; tested in S. cerevisiae
BB579 growth dn: chemicals that inhibit yeast BB579 growth in restrictive medium (lifespan-shortening candidates); S. cerevisiae BB579 growth, OD615, 48 h; inhibition, % at 10 µM; 140,000 tested, 0.51% active;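 active means inhibition above a set limit, 3 SD over the mean compound inhibition, cut at about 44% in these data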
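Detection: OD615 turbidity measurement; Material: Saccharomyces cerevisiae DeaD strain BB579, replicative lifespan model yeast; Timing: 48 h exposure, 30 °C; Doses: single 10 µM dose; Medium: CSMM-D restrictive synthetic medium containing dextrose (glucose); Controls: amphotericin B at 10 µg/mL as positive control.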
Each line names hits and unclear results; the compound was inactive in the other large screens. Most compounds without a hit are left out; they make up all but 5.5% or so of the library.

COc1ccc(/C=C/C(=O)CC(O)(c2ccccc2)C(F)(F)F)cc1 (configuration not stated)	none (no result: Yeast life ext)
COc1ccc(NC(=O)C(Sc2ccccc2)c2ccccc2)c(OC)c1 (configuration not stated)	none
C=CCn1nc(-c2ccccc2)c(N2CCCCC2)cc1=O	none (no result: Yeast life ext, BB579 growth dn)
O=C(Cc1cn(Cc2cccc(Cl)c2)c2ccccc12)N1CCCCCC1	WT yeast gro inh 68
Nn1c(Cc2cccc3ccccc23)nnc1SCCOc1ccc(F)cc1	none
O=C1NN=C(c2ccc(Br)cc2)CC1c1ccc(Cl)cc1 (configuration not stated)	WT yeast gro inh 58 (no result: Yeast life ext, BB579 growth dn)
CN=c1scc(C)n1/N=C/c1cc(Br)c(O)c(Br)c1	RAM inhibit 10 (no result: Yeast life ext, BB579 growth dn)
CCCCOc1ccc(Cc2n[nH]c(=S)n2N)cc1	none
Cc1c(NC(=O)C(=O)/C=C(\O)c2ccc(Cl)cc2)c(=O)n(-c2ccccc2)n1C	Yeast life ext 79
O=C(Nc1ccc([N+](=O)[O-])cc1)Nc1ccc(OC(F)F)c(Cl)c1	WT yeast gro inh 84
Cc1cc(NC(=O)CSc2nccn2C)no1	none (no result: Yeast life ext, BB579 growth dn)
COc1ccc(NS(=O)(=O)c2cccc(NC(=O)CCC(=O)c3cccs3)c2)cc1	none
C=CCSc1nnc(NC(=O)c2nc(SCC)ncc2Cl)s1	RAM inhibit 8.4 (no result: KCC2 mod)
CN(Cc1ccccc1)c1ccc(S(=O)(=O)N2CCC(C(=O)O)CC2)cc1[N+](=O)[O-]	none (no result: Yeast life ext, BB579 growth dn)
Cc1ccc(-c2nc3cc(N)ccc3o2)cc1	none
CC(C)(C)c1ccc(CNc2ccc([N+](=O)[O-])cn2)cc1	WT yeast gro inh 80
CS(=O)(=O)N(CC(=O)N1CCN(c2cccc(Cl)c2)CC1)c1cccc(F)c1	none
C=CCn1c(C)cc(C(=O)CSc2nc3ccccc3c(=O)[nH]2)c1C	Yeast life ext 69
Cc1ccc(S(=O)(=O)C(C#N)c2nc3ccccc3nc2N2CCCC2)cc1 (configuration not stated)	Yeast life ext 72
COc1coc(C(O)CN)cc1=O (configuration not stated)	none
Cc1cccc(NC(=S)NC(C)CCc2ccccc2)c1 (configuration not stated)	WT yeast gro inh 74.3
COc1ccc(S(=O)(=O)N(C)c2ccc(C(=O)N3CCCCC3)cc2)cc1OC	none (no result: RAM inhibit, Yeast life ext, WT yeast gro inh, BB579 growth dn)
CCOCC(=O)Nc1nc2ccc(C)cc2s1	none
COc1ccc(C(=O)CN2C(=O)NC3(CCCCC3)C2=O)cc1OC	none (no result: Yeast life ext, BB579 growth dn)
O=C(Nc1nc(-c2cccs2)cs1)c1ccc(Cl)cc1	WT yeast gro inh 67.0 (no result: KCC2 mod)
Cc1ccc(NC(=O)/C(=C/c2cccc(Br)c2)NC(=O)c2ccco2)cc1	none
Cc1ccc2c(Cl)cc(Cl)c(OCC(=O)Nc3cc(S(=O)(=O)N(C)C)ccc3C)c2n1	none
Cc1ccc(C)c(N2CCN(C(=O)c3ccccc3Br)CC2)c1	WT yeast gro inh 58.2
O=C(NC(=S)N1CCc2ccccc21)c1ccccc1	KCC2 mod 51.4
Cc1ccc(S(=O)(=O)Nc2cc(C(F)(F)F)ccc2N2CCOCC2)c(C)c1	none
COCC(C)NC(=O)c1cc(-c2cccc(OC)c2)on1 (configuration not stated)	WT yeast gro inh 97 (no result: KCC2 mod)
Cc1cccc(N2CCN(CC(O)COCc3cccs3)CC2)c1C (configuration not stated)	none
COc1ccc2nc(NC(=S)N(C)C)sc2c1	BB579 growth dn 65 (no result: KCC2 mod)
Cc1cc(C)cc(NC(=O)CSCc2nc3c(nnn3Cc3ccc(F)cc3)c(=O)[nH]2)c1	none (no result: RAM inhibit, Yeast life ext, WT yeast gro inh, BB579 growth dn)
CC(c1ccco1)N(C(=O)c1ccccc1F)c1ccccn1 (configuration not stated)	none (no result: Yeast life ext, BB579 growth dn)
COC(=O)/C(C#N)=C/c1c(Oc2cc(C)cc(C)c2)nc2c(C)cccn2c1=O	RAM inhibit 9.1
C=CCn1c(CNc2ccc(C)cc2)nnc1SCC(=O)N/N=C/c1ccc(O)cc1	none
Cc1cc(OCc2cccc(Cl)c2)c(C)cc1CN1CCOCC1	WT yeast gro inh 70 (no result: Yeast life ext, BB579 growth dn)
COC(=O)Cc1ccc(NC(=S)Nc2cccc(C)n2)cc1	none (no result: Yeast life ext, BB579 growth dn)
Cc1ccc(NC(=O)CSc2nnc(-c3n[nH]c4ccccc34)n2-c2ccccc2)c(C)c1	none
O=S(=O)(Nc1ccc2c(c1)oc1ccccc12)N1CCCC1	none
Cc1ccc(N2CCN(C(=O)c3ccccc3Br)CC2)c(C)c1	none
CN(C)CCCN(C(=O)c1sc2ccccc2c1Cl)c1nc2c(F)cccc2s1	none
CC(C)(C)n1nnnc1C(c1ccc(C(F)(F)F)cc1)N(Cc1ccc(F)cc1)Cc1ccco1 (configuration not stated)	none (no result: Yeast life ext)
Cc1ccc(N2CCOCC2)c2c1C(=O)c1ccccc1C2=O	BB579 growth dn 63
CN1C(=O)/C(=N/OC(=O)c2ccccc2)c2ccccc21	BB579 growth dn 100 (no result: KCC2 mod)
COc1ccc(NC(=O)Nc2cccc([N+](=O)[O-])c2)cc1Cl	WT yeast gro inh 79
COc1ccc(-c2c(C)nn(-c3ccccc3)c2N)cc1OC	none (no result: Yeast life ext, KCC2 mod)
CCN(CC)c1ccc(S(=O)(=O)N2CCOCC2)cc1NC(=O)CN1CCN(Cc2ccccc2)CC1	none (no result: RAM inhibit, Yeast life ext, WT yeast gro inh, BB579 growth dn)
Cc1cc(SCC(=O)NCCC2=CCCCC2)nc2ccccc12	WT yeast gro inh 69
CCOC(=O)c1cc(-c2ccc(Cl)cc2)nc2c1c(C)nn2CCC#N	none
O=C(N/N=C1\CCCc2ccccc21)c1ccc([N+](=O)[O-])cc1	KCC2 mod 3.1 (no result: Yeast life ext)
CC(C)c1nc(N2CCN(C(=O)c3ccco3)CC2)c2c3c(sc2n1)CCCC3	WT yeast gro inh 81
CCOc1ccc(C(=O)NCCCN2CCOCC2)cc1OCC	none (no result: Yeast life ext, BB579 growth dn)
O=C(CCCc1nc2ccccc2s1)NC(c1ccccc1)c1ccccc1	none
CCC(=O)Nc1ccnc(-c2cccnc2)n1	none
Cc1cccc(NC(=O)CSc2nc(N)c(NC(=O)c3cccs3)c(=O)[nH]2)c1C	none
O/N=C/c1cc(Cl)ccc1OCc1cccc2ccccc12	WT yeast gro inh 97, BB579 growth dn 76
COCc1nc2ccccc2n1Cc1cccc(C)c1	none
O=C(Nc1ccc2c(c1)oc1ccccc12)c1ccc2c(c1)OCO2	none
O=c1[nH]nc(SCc2cc(Cl)ccc2Cl)c(=O)[nH]1	none (no result: RAM inhibit, Yeast life ext, WT yeast gro inh, BB579 growth dn)
COc1ccccc1/C=C/C=N/n1c(-c2ccc(C)cc2)n[nH]c1=S	none
CCOC(=O)c1cc(-c2ccc3c(c2)OCCO3)nc2c1c(C)nn2CCC#N	RAM inhibit 9.0
c1ccc(CNc2nc(-c3cccs3)nc3ccccc23)cc1	WT yeast gro inh 71
CCOC(=O)c1ccccc1NS(=O)(=O)c1ccc(OCC)cc1	none
CCOC(=O)c1c(N)sc2c(OC)c(Br)ccc12	BB579 growth dn 95 (no result: KCC2 mod)
CCOC(=O)C(=Cc1cc(=O)c(OC)co1)C(=O)OCC	Yeast life ext 35
